Laboratory results from ChEMBL document CHEMBL4014343 (J Med Chem, 2017).
Active and inactive are the calls of the source. The rule behind the calls is not given here.

How the values were obtained:
[1] = system: HCT-15; assay: Growth inhibition of human HCT15 cells incubated for 48 hrs by sulforhodamine B assay; assay type: functional, cell-based
[2] = system: M14; assay: Growth inhibition of human M14 cells incubated for 48 hrs by sulforhodamine B assay; assay type: functional, cell-based
[3] = system: SNB-75; assay: Growth inhibition of human SNB75 cells incubated for 48 hrs by sulforhodamine B assay; assay type: functional, cell-based
[4] = molecular target: T1, Insulin-like growth factor 1 receptor (Homo sapiens, UniProt P08069); assay: Inhibition of IGF1R phosphorylation at Tyr1161 residue in human MCF7 cells at 0.5 uM after 1 hr by immunoblot analysis; assay type: cell-based
T1 sequence (P08069 31-736 limits assumed): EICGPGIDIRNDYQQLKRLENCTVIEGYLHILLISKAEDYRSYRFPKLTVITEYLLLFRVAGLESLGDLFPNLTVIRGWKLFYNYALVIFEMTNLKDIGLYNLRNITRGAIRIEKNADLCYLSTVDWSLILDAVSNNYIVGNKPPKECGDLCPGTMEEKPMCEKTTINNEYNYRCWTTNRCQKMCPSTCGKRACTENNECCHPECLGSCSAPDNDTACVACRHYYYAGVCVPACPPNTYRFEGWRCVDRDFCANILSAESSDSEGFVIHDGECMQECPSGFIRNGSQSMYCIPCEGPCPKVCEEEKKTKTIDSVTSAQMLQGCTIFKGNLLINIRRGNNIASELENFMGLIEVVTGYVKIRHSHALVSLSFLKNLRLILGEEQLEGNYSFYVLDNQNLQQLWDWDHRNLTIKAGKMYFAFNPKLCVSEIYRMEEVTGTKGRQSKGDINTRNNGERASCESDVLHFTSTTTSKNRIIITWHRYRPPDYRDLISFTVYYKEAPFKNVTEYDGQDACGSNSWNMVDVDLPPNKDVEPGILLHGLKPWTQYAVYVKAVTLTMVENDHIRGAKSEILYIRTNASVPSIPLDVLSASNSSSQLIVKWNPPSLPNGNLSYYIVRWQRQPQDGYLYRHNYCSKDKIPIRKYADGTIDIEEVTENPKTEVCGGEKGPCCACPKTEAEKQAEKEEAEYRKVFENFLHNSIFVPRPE
T1 sequence (P08069 741-1367 limits assumed): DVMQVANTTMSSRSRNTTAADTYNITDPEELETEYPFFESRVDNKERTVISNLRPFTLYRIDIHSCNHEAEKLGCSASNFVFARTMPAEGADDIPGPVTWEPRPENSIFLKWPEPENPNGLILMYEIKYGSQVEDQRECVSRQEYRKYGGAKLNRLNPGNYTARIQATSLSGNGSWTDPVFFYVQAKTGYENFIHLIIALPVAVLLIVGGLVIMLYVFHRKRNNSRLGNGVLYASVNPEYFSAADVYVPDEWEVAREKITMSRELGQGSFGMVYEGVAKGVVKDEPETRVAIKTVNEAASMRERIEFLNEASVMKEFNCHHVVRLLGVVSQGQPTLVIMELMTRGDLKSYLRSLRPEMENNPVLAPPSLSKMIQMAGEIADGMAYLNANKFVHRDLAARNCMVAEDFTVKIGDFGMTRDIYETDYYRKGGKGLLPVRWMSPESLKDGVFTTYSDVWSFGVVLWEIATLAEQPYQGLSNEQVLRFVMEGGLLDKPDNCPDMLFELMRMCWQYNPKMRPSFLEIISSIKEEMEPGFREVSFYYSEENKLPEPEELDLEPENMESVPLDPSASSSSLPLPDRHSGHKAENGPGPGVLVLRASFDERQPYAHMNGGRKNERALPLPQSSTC
Outline: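 MCF7 (DMEM/10% FBS, 24 h) treated with increasing concentrations for 1 h; 40 μg lysate on 10% SDS-PAGE, probed with p-IGF-1R (Y1161) antibody 1:1000 overnight at 4 °C; β-actin loading control, PI3K inhibitor positive control.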

[5] = system: U-251; assay: Growth inhibition of human U251 cells incubated for 48 hrs by sulforhodamine B assay; assay type: functional, cell-based
Outline: (§1)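 NCI-60 panel growth inhibition, run by the U.S. National Cancer Institute; GI50 values are means of two test series.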

[6] = molecular target: Serine/threonine-protein kinase Chk2 (Homo sapiens) (UniProt O96017); assay: Inhibition of CHK2 (unknown origin) at 1 uM
Chain of Serine/threonine-protein kinase Chk2 (Homo sapiens) (O96017 whole entry): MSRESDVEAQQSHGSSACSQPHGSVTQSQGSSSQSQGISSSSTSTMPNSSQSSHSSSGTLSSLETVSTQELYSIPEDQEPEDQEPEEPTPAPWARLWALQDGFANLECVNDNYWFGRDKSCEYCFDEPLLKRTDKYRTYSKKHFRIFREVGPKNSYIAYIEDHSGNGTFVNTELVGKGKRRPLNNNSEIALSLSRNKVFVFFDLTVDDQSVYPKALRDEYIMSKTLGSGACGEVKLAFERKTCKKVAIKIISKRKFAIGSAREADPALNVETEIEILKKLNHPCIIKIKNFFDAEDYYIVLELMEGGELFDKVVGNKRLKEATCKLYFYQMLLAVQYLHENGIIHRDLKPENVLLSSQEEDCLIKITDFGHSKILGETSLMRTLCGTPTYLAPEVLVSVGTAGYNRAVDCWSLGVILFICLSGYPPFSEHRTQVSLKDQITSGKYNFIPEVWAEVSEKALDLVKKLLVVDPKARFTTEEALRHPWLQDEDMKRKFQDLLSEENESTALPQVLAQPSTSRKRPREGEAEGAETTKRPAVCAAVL
Outline: (§2)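 Single-point profiling at 1 μM in a 22-kinase panel, performed externally by ProQinase; activity read as residual percent of control.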

[7] = system: MDA-MB-468; assay: Growth inhibition of human MDA-MB-468 cells incubated for 48 hrs by sulforhodamine B assay; assay type: functional, cell-based
[8] = system: RPMI-8226; assay: Growth inhibition of human RPMI8226 cells incubated for 48 hrs by sulforhodamine B assay; assay type: functional, cell-based
[9] = system: MDA-MB-435; assay: Growth inhibition of human MDA-MB-435 cells incubated for 48 hrs by sulforhodamine B assay; assay type: functional, cell-based
[10] = molecular target: Cyclin-dependent kinase 2/cyclin E1 (Homo sapiens) (UniProt P24864+P24941); assay: Inhibition of recombinant human N-terminal GST-tagged CDK2 (M1 to L298 residues)/Cyclin E1 (M1 to A395 residues) expressed in sf9 cells at 1 uM using RB-CTF as substrate by filter binding assay; outline: as §2
[11] = system: NCI-H23; assay: Growth inhibition of human NCI-H23 cells incubated for 48 hrs by sulforhodamine B assay; assay type: functional, cell-based
[12] = system: OVCAR-4; assay: Growth inhibition of human OVCAR4 cells incubated for 48 hrs by sulforhodamine B assay; assay type: functional, cell-based
[13] = molecular target: Cyclin-dependent kinase 4/cyclin D1 (Homo sapiens) (UniProt P11802+P24385); assay: Inhibition of recombinant human N-terminal GST-tagged CDK4 (S4 to E303 residues)/Cyclin D1 (Q4 to I295 residues) expressed in sf9 cells at 1 uM using RB-CTF as substrate by filter binding assay; outline: as §2
[14] = system: CAKI-1; assay: Growth inhibition of human Caki1 cells incubated for 48 hrs by sulforhodamine B assay; assay type: functional, cell-based
[15] = system: SK-MEL-5; assay: Growth inhibition of human SK-MEL-5 cells incubated for 48 hrs by sulforhodamine B assay; assay type: functional, cell-based
[16] = system: SNB-19; assay: Growth inhibition of human SNB19 cells incubated for 48 hrs by sulforhodamine B assay; assay type: functional, cell-based
[17] = system: CCRF-CEM; assay: Growth inhibition of human CCRF-CEM cells incubated for 48 hrs by sulforhodamine B assay; assay type: functional, cell-based
[18] = system: UACC-62; assay: Growth inhibition of human UACC62 cells incubated for 48 hrs by sulforhodamine B assay; assay type: functional, cell-based; outline: as §1
[19] = molecular target: Cyclin-dependent kinase 5/CDK5 activator 1 (Homo sapiens) (UniProt Q00535+Q15078); assay: Inhibition of recombinant human N-terminal GST-tagged CDK5 (M1 to P292 residues)/p35NCK (M1 to R307 residues) expressed in baculovirus infected sf9 cells at 1 uM using RB-CTF as substrate by filter binding assay; outline: as §2
Chain of Cyclin-dependent kinase 5/CDK5 activator 1 (Homo sapiens) (Q00535 whole entry, the tested form may be a part): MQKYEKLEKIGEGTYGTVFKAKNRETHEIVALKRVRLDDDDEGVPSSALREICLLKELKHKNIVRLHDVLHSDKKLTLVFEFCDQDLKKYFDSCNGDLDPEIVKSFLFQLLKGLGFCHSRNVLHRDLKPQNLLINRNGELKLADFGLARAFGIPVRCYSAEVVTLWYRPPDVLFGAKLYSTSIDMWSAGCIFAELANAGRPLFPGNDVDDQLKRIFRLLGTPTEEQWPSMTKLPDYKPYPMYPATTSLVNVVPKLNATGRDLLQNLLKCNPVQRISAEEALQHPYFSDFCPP
Chain of Cyclin-dependent kinase 5/CDK5 activator 1 (Homo sapiens) (Q15078 99-307 partner limits assumed): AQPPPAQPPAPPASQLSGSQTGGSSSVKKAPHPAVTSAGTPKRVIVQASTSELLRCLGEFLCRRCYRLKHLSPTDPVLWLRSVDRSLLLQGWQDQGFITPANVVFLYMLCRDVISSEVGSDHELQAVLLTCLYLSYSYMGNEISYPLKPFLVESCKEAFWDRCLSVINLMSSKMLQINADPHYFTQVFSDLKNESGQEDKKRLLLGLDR

[20] = molecular target: T2, Aurora kinase C (Homo sapiens) (UniProt Q9UQB9); assay: Inhibition of human N-terminal GST-tagged Aurora B (M1 to S27 residues) expressed in sf9 cells at 1 uM using CDC25C-derived peptide as substrate by filter binding assay; outline: as §2
T2 sequence (whole entry): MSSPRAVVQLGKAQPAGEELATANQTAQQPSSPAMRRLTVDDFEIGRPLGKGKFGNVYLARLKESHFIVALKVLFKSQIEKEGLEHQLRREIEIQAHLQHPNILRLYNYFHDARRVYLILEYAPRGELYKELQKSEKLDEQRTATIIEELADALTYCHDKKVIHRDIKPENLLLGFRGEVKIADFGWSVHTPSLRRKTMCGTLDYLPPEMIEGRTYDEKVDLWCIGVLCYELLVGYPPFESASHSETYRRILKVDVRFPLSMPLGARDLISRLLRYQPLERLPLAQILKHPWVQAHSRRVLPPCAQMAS

[21] = system: SK-OV-3; assay: Growth inhibition of human SKOV3 cells incubated for 48 hrs by sulforhodamine B assay; assay type: functional, cell-based
[22] = system: 786-0; assay: Growth inhibition of human 786-0 cells incubated for 48 hrs by sulforhodamine B assay; assay type: functional, cell-based
[23] = system: OVCAR-8; assay: Growth inhibition of human OVCAR8 cells incubated for 48 hrs by sulforhodamine B assay; assay type: functional, cell-based
[24] = system: K562; assay: Growth inhibition of human K562 cells incubated for 48 hrs by sulforhodamine B assay; assay type: functional, cell-based
[25] = system: A498; assay: Growth inhibition of human A498 cells incubated for 48 hrs by sulforhodamine B assay; assay type: functional, cell-based
[26] = system: HCC 2998; assay: Growth inhibition of human HCC2998 cells incubated for 48 hrs by sulforhodamine B assay; assay type: functional, cell-based
[27] = molecular target: T1, Insulin-like growth factor 1 receptor; assay: Inhibition of IGF1R in human HeLa cells assessed as reduction in Akt phosphorylation at Ser473 residue after 24 hrs by immunoblot analysis; assay type: cell-based
Outline: (§3)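 Cells in their medium with 10% FBS exposed to rising concentrations for 24 h; whole-cell lysates immunoblotted for p-Akt (S473) and total Akt; PI3K inhibitor at 10 μM as positive control.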

[28] = system: SK-MEL-28; assay: Growth inhibition of human SK-MEL-28 cells incubated for 48 hrs by sulforhodamine B assay; assay type: functional, cell-based
[29] = system: OVCAR-5; assay: Growth inhibition of human OVCAR5 cells incubated for 48 hrs by sulforhodamine B assay; assay type: functional, cell-based
[30] = system: SF-268; assay: Growth inhibition of human SF268 cells incubated for 48 hrs by sulforhodamine B assay; assay type: functional, cell-based
[31] = system: SR; assay: Growth inhibition of human SR cells incubated for 48 hrs by sulforhodamine B assay; assay type: functional, cell-based; outline: as §1
[32] = system: COLO 205; assay: Growth inhibition of human COLO205 cells incubated for 48 hrs by sulforhodamine B assay; assay type: functional, cell-based
[33] = system: SN12C; assay: Growth inhibition of human SN12C cells incubated for 48 hrs by sulforhodamine B assay; assay type: functional, cell-based
[34] = system: TK-10; assay: Growth inhibition of human TK10 cells incubated for 48 hrs by sulforhodamine B assay; assay type: functional, cell-based; outline: as §1
[35] = molecular target: Aurora kinase B (Homo sapiens) (UniProt Q96GD4); assay: Inhibition of human N-terminal GST/His6-tagged Aurora B (A2 to A344 residues) expressed in sf9 cells at 1 uM using tetra(LRRLSLG) as substrate by filter binding assay; outline: as §2
Chain of Aurora kinase B (Homo sapiens) (Q96GD4 whole entry, the tested form may be a part): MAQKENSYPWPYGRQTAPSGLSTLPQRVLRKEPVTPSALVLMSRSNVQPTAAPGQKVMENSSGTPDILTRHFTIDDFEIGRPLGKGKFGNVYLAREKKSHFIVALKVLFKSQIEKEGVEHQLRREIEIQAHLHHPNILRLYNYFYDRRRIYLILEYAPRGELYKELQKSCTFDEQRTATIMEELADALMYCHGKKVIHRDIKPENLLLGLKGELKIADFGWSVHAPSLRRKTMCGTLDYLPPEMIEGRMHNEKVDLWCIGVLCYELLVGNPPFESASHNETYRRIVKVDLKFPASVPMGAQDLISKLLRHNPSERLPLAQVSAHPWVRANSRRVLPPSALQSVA

[36] = molecular target: T1, Insulin-like growth factor 1 receptor; assay: Inhibition of IGF1R in human PANC1 cells assessed as reduction in Akt phosphorylation at Ser473 residue after 24 hrs by immunoblot analysis; assay type: cell-based; outline: as §3

SMILES: CN1CCN(CCO/N=C2/C(=C3/C(=O)Nc4ccccc43)Nc3ccccc32)CC1
- growth inhibition (GI) [1]: Active
- growth inhibition (GI) [2]: Active
- growth inhibition (GI) [3]: Active
- inhibition [4]: Active
- growth inhibition (GI) [5]: Active
- inhibition [6]: inactive
- growth inhibition (GI) [7]: Active
- growth inhibition (GI) [8]: Active
- growth inhibition (GI) [9]: Active
- inhibition [10]: inactive
- growth inhibition (GI) [11]: Active
- growth inhibition (GI) [12]: Active
- inhibition [13]: inactive
- growth inhibition (GI) [14]: Active
- growth inhibition (GI) [15]: Active
- growth inhibition (GI) [16]: Active
- growth inhibition (GI) [17]: Active
- growth inhibition (GI) [18]: Active
- inhibition [19]: inactive
- inhibition [20]: inactive
- growth inhibition (GI) [21]: Active
- growth inhibition (GI) [22]: Active
- growth inhibition (GI) [23]: Active
- growth inhibition (GI) [24]: Active
- growth inhibition (GI) [25]: Active
- growth inhibition (GI) [26]: Active
- inhibition [27]: Dose-dependent effect
- growth inhibition (GI) [28]: Active
- growth inhibition (GI) [29]: Active
- growth inhibition (GI) [30]: Active
- growth inhibition (GI) [31]: Active
- growth inhibition (GI) [32]: Active
- growth inhibition (GI) [33]: Active
- growth inhibition (GI) [34]: Active
- inhibition [35]: inactive
- inhibition [36]: Dose-dependent effect
